In general, Ki refers to the dissociation constant of the complex between target and ligand, obtained from inhibition or displacement. Usually inhibition stands for the relative decrease from the control value, in per cent.

This is an account of results in ChEMBL document CHEMBL3621201, “Improving the Selectivity of Engineered Protease Inhibitors: Optimizing the P2 Prime Residue Using a Versatile Cyclic Peptide Library” (J Med Chem, 2015).

For assay [1], the target named is Plasminogen (Homo sapiens, UniProt P00747). Kind of assay: Inhibition of plasmin (unknown origin) using Ac-RM(O2)YRpNA substrate by spectrophotometry method. In a few lines: (§1)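 Inhibition constants were measured in 0.1 M Tris pH 8.0, 0.1 M NaCl, 0.005% Triton X-100 with 100 µM peptide-pNA substrate. Protease-specific additives were also included. Absorbance at 405 nm was read every 10 s over 300 s. Rates were compared with no-inhibitor controls, and Morrison Ki was fitted by non-linear regression.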

The target of assay [2] is T1, Prothrombin (Homo sapiens, UniProt P00734). Kind of assay: Inhibition of alpha-thrombin (unknown origin) using Ac-ATPRpNA substrate by spectrophotometry method. In a few lines:
as §1

For assay [3], the target named is Trypsin (Homo sapiens, UniProt P07477+P07478+P35030). In words: Inhibition of beta-trypsin (unknown origin) using Bz-FVRpNA substrate by spectrophotometry method. It counts as protein assay. In a few lines: as §1
Assay [4] has as its target T2, Kallikrein-5 (Homo sapiens, UniProt Q9Y337).
T2 sequence (Q9Y337 whole entry): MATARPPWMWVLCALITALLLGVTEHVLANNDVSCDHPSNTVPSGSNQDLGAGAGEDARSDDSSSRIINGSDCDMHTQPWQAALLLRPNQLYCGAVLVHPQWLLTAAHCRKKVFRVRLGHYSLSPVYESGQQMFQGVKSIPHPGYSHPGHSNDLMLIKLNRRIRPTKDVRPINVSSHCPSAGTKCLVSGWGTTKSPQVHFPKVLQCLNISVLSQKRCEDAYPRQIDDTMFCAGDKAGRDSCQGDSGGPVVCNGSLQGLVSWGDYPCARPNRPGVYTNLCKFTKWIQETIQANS
In words: Inhibition of KLK5 (unknown origin) expressed in Pichia pastoris X33 using Ac-YRSR-pNA by spectrophotometry method. In a few lines:
as §1

Assay [5] deals with T3, Kallikrein-4 (Homo sapiens, UniProt Q9Y5K2). In words: Inhibition of KLK4 (unknown origin) expressed in Sf9 cells using FVQRpNA substrate by spectrophotometry method. In a few lines:
as §1

Assay [6] addresses Coagulation factor X (Homo sapiens) (UniProt P00742). Kind of assay: Inhibition of factor 10a (unknown origin) at 50 uM using Ac-QRSRpNA substrate by spectrophotometry method.
Assay [7] concerns the target T4, Suppressor of tumorigenicity 14 protein (Homo sapiens) (UniProt Q9Y5Y6).
T4 sequence (whole entry): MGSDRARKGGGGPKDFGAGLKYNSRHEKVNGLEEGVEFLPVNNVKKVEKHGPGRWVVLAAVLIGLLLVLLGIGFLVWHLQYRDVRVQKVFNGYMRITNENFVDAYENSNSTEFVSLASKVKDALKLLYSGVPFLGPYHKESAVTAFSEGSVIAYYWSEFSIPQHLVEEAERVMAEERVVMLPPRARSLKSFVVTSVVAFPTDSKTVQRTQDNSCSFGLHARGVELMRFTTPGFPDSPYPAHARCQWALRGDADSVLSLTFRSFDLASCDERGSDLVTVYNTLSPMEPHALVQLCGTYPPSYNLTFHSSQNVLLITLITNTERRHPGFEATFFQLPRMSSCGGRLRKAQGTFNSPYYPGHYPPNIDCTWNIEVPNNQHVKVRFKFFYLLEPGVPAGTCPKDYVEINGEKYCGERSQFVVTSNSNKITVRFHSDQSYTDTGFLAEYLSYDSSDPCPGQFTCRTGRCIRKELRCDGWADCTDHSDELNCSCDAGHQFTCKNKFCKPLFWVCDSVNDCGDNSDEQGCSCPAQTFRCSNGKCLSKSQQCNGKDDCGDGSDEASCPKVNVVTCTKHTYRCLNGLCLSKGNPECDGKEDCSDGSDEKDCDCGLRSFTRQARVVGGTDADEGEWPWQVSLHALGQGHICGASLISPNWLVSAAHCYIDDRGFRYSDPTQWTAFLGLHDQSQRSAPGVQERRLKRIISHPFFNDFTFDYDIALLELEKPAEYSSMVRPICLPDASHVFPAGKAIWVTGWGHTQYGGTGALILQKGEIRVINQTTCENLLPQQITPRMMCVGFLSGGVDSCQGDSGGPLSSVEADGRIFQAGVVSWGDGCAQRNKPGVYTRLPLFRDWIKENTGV
In words: Inhibition of matriptase (unknown origin) at 10 uM using Ac-RQFRpNA substrate by spectrophotometry method.

Assay [8] concerns the target Coagulation factor XI (Homo sapiens) (UniProt P03951). Kind of assay: Inhibition of factor 11a (unknown origin) at 10 uM using Bz-FVRpNA substrate by spectrophotometry method.
For assay [9], the target named is T3, Kallikrein-4. In words: Inhibition of KLK4 (unknown origin) expressed in Sf9 cells at 25 nM using FVQRpNA substrate by spectrophotometry method.
In assay [10] the target is Serine protease 1 (Homo sapiens) (UniProt P07477). In words: Inhibition of beta-trypsin (unknown origin) at 25 nM using Bz-FVRpNA substrate by spectrophotometry method.
The target in assay [11] is Kallikrein-5 (Homo sapiens) (UniProt Q9Y337). In words: Inhibition of KLK5 (unknown origin) expressed in Pichia pastoris X33 at 50 nM using Ac-YRSR-pNA by spectrophotometry method.
The species named for assay [12] is Homo sapiens. Kind of assay: Inhibition of alpha chymotrypsin (unknown origin) at 25 uM using Ac-GRPY-pNA by spectrophotometry method.
For assay [13], the target named is T1, Prothrombin. In words: Inhibition of alpha-thrombin (unknown origin) at 25 uM using Ac-ATPRpNA substrate by spectrophotometry method.
Assay [14] has as its target T5, Kallikrein-7 (Homo sapiens, UniProt P49862). Kind of assay: Inhibition of KLK7 (unknown origin) expressed in Pichia pastoris X33 at 200 nM using KHLY-pNA substrate by spectrophotometry method.
Target sequence in this assay (P49862 30-253 limits assumed): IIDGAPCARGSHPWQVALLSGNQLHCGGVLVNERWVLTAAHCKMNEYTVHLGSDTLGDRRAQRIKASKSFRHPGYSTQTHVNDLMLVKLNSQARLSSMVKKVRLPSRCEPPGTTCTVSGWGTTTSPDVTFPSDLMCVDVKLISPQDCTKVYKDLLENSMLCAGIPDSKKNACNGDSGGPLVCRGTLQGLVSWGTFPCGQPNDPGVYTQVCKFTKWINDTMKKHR
For assay [15], the target named is T5, Kallikrein-7. Kind of assay: Inhibition of KLK7 (unknown origin) expressed in Pichia pastoris X33 using KHLY-pNA substrate by spectrophotometry method. In a few lines: as §1
Target sequence in this assay (P49862 whole entry): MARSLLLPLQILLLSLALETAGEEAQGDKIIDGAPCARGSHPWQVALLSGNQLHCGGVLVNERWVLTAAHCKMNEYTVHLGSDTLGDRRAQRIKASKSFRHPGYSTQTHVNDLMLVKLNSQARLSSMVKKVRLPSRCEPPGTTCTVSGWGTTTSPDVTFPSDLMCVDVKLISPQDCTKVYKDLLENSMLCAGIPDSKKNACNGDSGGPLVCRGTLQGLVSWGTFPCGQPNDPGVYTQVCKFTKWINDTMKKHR
Assay [16] has as its target T6, Coagulation factor XII (Homo sapiens) (UniProt P00748).
T6 sequence (whole entry): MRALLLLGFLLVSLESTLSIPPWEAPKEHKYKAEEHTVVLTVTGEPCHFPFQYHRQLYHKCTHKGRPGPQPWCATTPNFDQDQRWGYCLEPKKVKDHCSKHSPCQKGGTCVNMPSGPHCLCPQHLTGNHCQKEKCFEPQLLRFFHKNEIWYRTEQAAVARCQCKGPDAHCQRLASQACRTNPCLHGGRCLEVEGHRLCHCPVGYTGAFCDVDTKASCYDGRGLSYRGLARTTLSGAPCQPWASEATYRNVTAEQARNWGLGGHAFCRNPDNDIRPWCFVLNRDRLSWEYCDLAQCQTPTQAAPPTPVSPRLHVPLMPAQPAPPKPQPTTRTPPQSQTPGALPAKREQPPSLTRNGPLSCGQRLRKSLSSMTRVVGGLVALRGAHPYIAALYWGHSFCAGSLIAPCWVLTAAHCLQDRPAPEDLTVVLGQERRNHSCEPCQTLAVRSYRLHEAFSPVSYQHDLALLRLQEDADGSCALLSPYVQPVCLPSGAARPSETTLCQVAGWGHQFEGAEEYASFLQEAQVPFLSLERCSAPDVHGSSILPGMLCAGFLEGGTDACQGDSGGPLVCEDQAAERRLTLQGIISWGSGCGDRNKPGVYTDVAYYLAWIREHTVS
In words: Inhibition of factor 12a-alpha (unknown origin) at 10 uM using Ac-QRFRpNA substrate by spectrophotometry method.

Each structure is given as a SMILES string. The source made the active and inactive calls. The calls are words filed in the database; no cut-off is given here. Bridge positions count the residues as written; N and C are the ends. Peptide text beside a SMILES is read from it.

T3 sequence (Q9Y5K2 whole entry): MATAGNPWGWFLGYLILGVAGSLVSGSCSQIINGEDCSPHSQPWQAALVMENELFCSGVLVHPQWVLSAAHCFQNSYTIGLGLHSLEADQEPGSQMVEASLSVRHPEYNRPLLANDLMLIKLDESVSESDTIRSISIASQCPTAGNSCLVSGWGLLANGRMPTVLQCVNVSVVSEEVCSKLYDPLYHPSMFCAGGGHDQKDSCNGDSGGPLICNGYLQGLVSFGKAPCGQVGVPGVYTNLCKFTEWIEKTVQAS
Plasminogen, sequence (P00747 97-580 limits assumed): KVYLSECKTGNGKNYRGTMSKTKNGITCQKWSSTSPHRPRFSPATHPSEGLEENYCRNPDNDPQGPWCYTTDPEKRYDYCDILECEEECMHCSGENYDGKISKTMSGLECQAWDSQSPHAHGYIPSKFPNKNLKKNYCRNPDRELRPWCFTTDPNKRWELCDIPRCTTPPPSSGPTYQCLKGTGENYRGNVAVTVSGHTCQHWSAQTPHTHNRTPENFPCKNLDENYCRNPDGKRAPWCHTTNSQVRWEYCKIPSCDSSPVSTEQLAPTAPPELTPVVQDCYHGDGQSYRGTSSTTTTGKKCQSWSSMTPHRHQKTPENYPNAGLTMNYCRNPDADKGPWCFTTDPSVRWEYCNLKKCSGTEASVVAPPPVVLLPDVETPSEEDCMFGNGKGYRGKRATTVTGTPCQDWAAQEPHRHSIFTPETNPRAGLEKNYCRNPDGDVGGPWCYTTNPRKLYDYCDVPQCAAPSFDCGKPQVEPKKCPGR
Plasminogen, sequence (P00747 581-810 limits assumed): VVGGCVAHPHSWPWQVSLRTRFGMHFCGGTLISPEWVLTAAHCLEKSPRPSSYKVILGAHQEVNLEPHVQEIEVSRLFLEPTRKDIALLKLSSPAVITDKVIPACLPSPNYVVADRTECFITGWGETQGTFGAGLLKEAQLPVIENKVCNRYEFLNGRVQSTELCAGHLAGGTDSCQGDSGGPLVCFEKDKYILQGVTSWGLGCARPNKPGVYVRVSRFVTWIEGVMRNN
Coagulation factor X (Homo sapiens), sequence (P00742 41-179 limits assumed): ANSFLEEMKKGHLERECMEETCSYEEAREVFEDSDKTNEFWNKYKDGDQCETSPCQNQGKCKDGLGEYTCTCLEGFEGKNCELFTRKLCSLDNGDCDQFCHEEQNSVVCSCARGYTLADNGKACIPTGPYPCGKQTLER
Coagulation factor X (Homo sapiens), sequence (P00742 235-488 limits assumed): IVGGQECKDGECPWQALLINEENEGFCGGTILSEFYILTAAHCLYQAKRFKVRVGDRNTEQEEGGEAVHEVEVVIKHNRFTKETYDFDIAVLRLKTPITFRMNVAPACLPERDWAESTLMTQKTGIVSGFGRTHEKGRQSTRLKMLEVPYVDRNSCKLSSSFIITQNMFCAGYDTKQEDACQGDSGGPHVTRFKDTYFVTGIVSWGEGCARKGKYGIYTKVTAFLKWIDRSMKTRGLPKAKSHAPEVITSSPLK
Coagulation factor XI (Homo sapiens), sequence (P03951 19-387 limits assumed): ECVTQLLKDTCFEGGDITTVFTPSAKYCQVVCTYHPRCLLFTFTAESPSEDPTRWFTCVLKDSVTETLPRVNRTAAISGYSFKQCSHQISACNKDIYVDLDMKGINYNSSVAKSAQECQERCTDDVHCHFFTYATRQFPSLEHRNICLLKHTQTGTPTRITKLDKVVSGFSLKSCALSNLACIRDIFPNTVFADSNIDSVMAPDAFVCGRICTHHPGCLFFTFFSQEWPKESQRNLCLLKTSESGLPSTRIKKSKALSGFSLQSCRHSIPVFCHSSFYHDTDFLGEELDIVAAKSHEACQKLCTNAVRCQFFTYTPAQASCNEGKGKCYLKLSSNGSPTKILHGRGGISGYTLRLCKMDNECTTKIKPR
Coagulation factor XI (Homo sapiens), sequence (P03951 388-625 limits assumed): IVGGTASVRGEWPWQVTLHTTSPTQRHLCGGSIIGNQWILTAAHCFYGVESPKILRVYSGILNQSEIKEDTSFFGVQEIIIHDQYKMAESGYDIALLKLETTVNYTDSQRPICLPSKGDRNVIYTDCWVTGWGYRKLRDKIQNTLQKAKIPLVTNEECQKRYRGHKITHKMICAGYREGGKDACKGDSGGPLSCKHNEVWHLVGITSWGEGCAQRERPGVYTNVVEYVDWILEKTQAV
Serine protease 1 (Homo sapiens), sequence (P07477 whole entry): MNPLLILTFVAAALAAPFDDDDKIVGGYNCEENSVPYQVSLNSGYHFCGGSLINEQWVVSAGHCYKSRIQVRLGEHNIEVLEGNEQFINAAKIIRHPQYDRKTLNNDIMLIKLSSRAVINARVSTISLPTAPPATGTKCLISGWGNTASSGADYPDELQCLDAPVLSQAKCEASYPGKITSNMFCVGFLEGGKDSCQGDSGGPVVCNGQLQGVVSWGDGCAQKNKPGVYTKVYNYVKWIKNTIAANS

`CC[C@H](C)[C@@H]1NC(=O)[C@@H]2CCCN2C(=O)[C@@H]2CCCN2C(=O)[C@H]([C@@H](C)CC)NC(=O)[C@H](CO)NC(=O)[C@H](CCCNC(=N)N)NC(=O)[C@H]([C@@H](C)O)NC(=O)[C@@H]2CSSC[C@H](NC1=O)C(=O)N[C@@H](Cc1ccccc1)C(=O)N1CCC[C@H]1C(=O)N[C@H](C(=O)O)CC(=O)NCC(=O)N[C@@H](CCCNC(=N)N)C(=O)N2` (GRCTRSIPPICFPD-OH; disulfide 3-11; lactam N-14): the Ki in [1] was determined as 121 nM; in assay [2] it was 381 nM; in assay [3], 0.03 nM.
As to `CC[C@H](C)[C@@H]1NC(=O)[C@@H]2CCCN2C(=O)[C@@H]2CCCN2C(=O)[C@H](Cc2ccc(O)cc2)NC(=O)[C@H](CO)NC(=O)[C@H](CCCNC(=N)N)NC(=O)[C@H]([C@@H](C)O)NC(=O)[C@@H]2CSSC[C@H](NC1=O)C(=O)N[C@@H](Cc1ccccc1)C(=O)N1CCC[C@H]1C(=O)N[C@H](C(=O)O)CC(=O)NCC(=O)N[C@@H](CCCNC(=N)N)C(=O)N2` (GRCTRSYPPICFPD-OH; disulfide 3-11; lactam N-14), the results for the Ki in assay [1], in assay [2] and in assay [3] were 549 nM, 214 nM and 0.16 nM, respectively.
Turning to `C[C@@H](O)[C@@H]1NC(=O)[C@@H](NC(=O)[C@H](CCCNC(=N)N)NC(=O)CN)CSSC[C@@H](C(=O)N[C@@H](Cc2cnc[nH]2)C(=O)O)NC(=O)[C@H](CCCNC(=N)N)NC(=O)[C@@H]2CCCN2C(=O)[C@@H]2CCCN2C(=O)[C@H](CC(=O)O)NC(=O)[C@H](CO)NC(=O)[C@H](CCCCN)NC1=O` (H-GRCTKSDPPRCH-OH; disulfide 3-11), the Ki in assay [1] is 17100 nM; in assay [2], greater than 50000 nM; in assay [3], 2830 nM.
For `CC[C@H](C)[C@@H]1NC(=O)[C@@H]2CSSC[C@H](NC(=O)[C@H]([C@@H](C)CC)NC(=O)[C@@H]3CCCN3C(=O)[C@@H]3CCCN3C(=O)[C@H]([C@@H](C)CC)NC(=O)[C@H](CO)NC(=O)[C@H](CCCNC(=N)N)NC1=O)C(=O)N[C@@H](CC(N)=O)C(=O)N1CCC[C@H]1C(=O)N[C@@H](CC(N)=O)C(=O)NCC(=O)N[C@@H](Cc1c[nH]c3ccccc13)C(=O)N2` (cyclo(CIRSIPPICNPNGW); disulfide 1-9), the values for the Ki in assay [4], in [5] and in [3] were 362 nM, 9 nM and 379 nM, respectively.
On the same counts, the results for `CC[C@H](C)[C@@H]1NC(=O)[C@@H]2CSSC[C@H](NC(=O)[C@H]([C@@H](C)CC)NC(=O)[C@@H]3CCCN3C(=O)[C@@H]3CCCN3C(=O)[C@H](CCCCN)NC(=O)[C@H](CO)NC(=O)[C@H](CCCNC(=N)N)NC1=O)C(=O)N[C@@H](CC(N)=O)C(=O)N1CCC[C@H]1C(=O)N[C@@H](CC(N)=O)C(=O)NCC(=O)N[C@@H](Cc1c[nH]c3ccccc13)C(=O)N2` (cyclo(CIRSKPPICNPNGW); disulfide 1-9) are greater than 50000 nM, 19.9 nM and 3200 nM.
As to `CC[C@H](C)[C@@H]1NC(=O)[C@@H]2CCCN2C(=O)[C@@H]2CCCN2C(=O)[C@H](CC(=O)O)NC(=O)[C@H](CO)NC(=O)[C@H](CCCNC(=N)N)NC(=O)[C@H]([C@@H](C)O)NC(=O)[C@@H]2CSSC[C@H](NC1=O)C(=O)N[C@@H](CC(N)=O)C(=O)N1CCC[C@H]1C(=O)N[C@@H](CC(N)=O)C(=O)NCC(=O)N[C@@H]([C@@H](C)O)C(=O)N2` (cyclo(CNPNGTCTRSDPPI); disulfide 1-7), the inhibition was 31% in [6], 29% in assay [7] and 34% in assay [8]. In addition, the inhibition result in [9] and in assay [10] was “inactive” each time.
Take `CC[C@H](C)[C@@H]1NC(=O)[C@@H]2CCCN2C(=O)[C@@H]2CCCN2C(=O)[C@H](Cc2ccccc2)NC(=O)[C@H](CO)NC(=O)[C@H](CCCNC(=N)N)NC(=O)[C@H]([C@@H](C)O)NC(=O)[C@@H]2CSSC[C@H](NC1=O)C(=O)N[C@@H](CC(N)=O)C(=O)N1CCC[C@H]1C(=O)N[C@@H](CC(N)=O)C(=O)NCC(=O)N[C@@H]([C@@H](C)O)C(=O)N2` (cyclo(CNPNGTCTRSFPPI); disulfide 1-7): the inhibition result in assay [11] and in assay [9] was “Active” each time. Also, the inhibition is 52% in assay [12] and 41% in assay [13].
Regarding `CC[C@H](C)[C@@H]1NC(=O)[C@@H]2CCCN2C(=O)[C@@H]2CCCN2C(=O)[C@H](CC(N)=O)NC(=O)[C@H](CO)NC(=O)[C@H](CCCNC(=N)N)NC(=O)[C@H]([C@@H](C)O)NC(=O)[C@@H]2CSSC[C@H](NC1=O)C(=O)N[C@@H](CC(N)=O)C(=O)N1CCC[C@H]1C(=O)N[C@@H](CC(N)=O)C(=O)NCC(=O)N[C@@H]([C@@H](C)O)C(=O)N2` (cyclo(CNPNGTCTRSNPPI); disulfide 1-7), the inhibition in [11] is 93%; in assay [14], 97%; in [7], 37%; in assay [13], 49%. For the same molecule, the inhibition entry in assay [9] is “Active”. Also, the Ki worked out at 5.2 nM in assay [4] and 0.8 nM in assay [15].
As to `CC[C@H](C)[C@@H]1NC(=O)[C@@H]2CCCN2C(=O)[C@@H]2CCCN2C(=O)[C@H](Cc2ccc(O)cc2)NC(=O)[C@H](CO)NC(=O)[C@H](CCCNC(=N)N)NC(=O)[C@H]([C@@H](C)O)NC(=O)[C@@H]2CSSC[C@H](NC1=O)C(=O)N[C@@H](CC(N)=O)C(=O)N1CCC[C@H]1C(=O)N[C@@H](CC(N)=O)C(=O)NCC(=O)N[C@@H]([C@@H](C)O)C(=O)N2` (cyclo(CNPNGTCTRSYPPI); disulfide 1-7), the inhibition result in assay [11] is “Active”. Besides, the inhibition was determined as 26% in assay [6], 62% in [13] and 75% in assay [16].
